The source of these data is ChEMBL document CHEMBL1138836, “4-[5-Fluoro-3-[4-(2-methyl-1H-imidazol-1-yl)benzyloxy]phenyl]-3,4,5,6- tetrahydro-2H-pyran-4-carboxamide, an orally active inhibitor of 5-lipoxygenase with improved pharmacokinetic and toxicology characteristics” (J Med Chem, 2004).

Series [1] addresses T1, Polyunsaturated fatty acid 5-lipoxygenase (Homo sapiens, UniProt P09917).
T1 sequence (P09917 whole entry): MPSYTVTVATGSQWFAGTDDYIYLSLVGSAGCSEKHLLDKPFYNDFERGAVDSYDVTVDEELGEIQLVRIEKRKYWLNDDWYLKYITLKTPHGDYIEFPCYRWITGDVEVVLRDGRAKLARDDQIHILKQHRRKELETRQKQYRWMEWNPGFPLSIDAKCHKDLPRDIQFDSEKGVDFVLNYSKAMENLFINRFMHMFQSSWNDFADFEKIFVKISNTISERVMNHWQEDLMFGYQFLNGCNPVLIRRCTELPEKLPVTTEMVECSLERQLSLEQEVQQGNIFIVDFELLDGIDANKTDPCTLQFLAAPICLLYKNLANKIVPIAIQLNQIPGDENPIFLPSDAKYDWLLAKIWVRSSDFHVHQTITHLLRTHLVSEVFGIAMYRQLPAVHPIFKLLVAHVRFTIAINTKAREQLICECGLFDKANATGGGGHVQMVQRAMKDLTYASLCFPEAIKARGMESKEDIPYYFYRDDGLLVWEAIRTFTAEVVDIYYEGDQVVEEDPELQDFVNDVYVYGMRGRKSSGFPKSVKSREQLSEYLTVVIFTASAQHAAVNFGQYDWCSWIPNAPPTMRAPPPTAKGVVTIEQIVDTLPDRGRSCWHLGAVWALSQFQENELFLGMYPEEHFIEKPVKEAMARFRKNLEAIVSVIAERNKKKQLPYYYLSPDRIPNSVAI
Briefly: Inhibition of 5-Lipoxygenase (5-LO) of human whole blood (HWB). In kind it is tissue-based.

A further series relates to Mus musculus. Briefly: In vivo potency was determined after oral administration to mice by the PAF (platelet activating factor) induced thrombosis assay. In kind it is functional. In short, it runs like this: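 Male […] mice were dosed orally, then given platelet activating factor to induce thrombosis. ED50 reported in mg/kg.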
Series [2] can be described thus: Bioavailability of compound at 10 mg/kg in rat after oral administration. In kind it is ADME, organism-based. Particulars: in vivo. The essentials:
(§1)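 Oral bioavailability derived from oral and intravenous pharmacokinetic data. Doses: monkey 5 mg/kg oral vs 3 mg/kg iv; rat and guinea pig 10 mg/kg oral vs 3 mg/kg iv.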

A short description of series [3]: Bioavailability of compound at 3 mg/kg in rat […]. Type of series: ADME, organism-based. Particulars: in vivo, iv. The essentials: as §1
The nature of series [4]: Bioavailability of compound at 10 mg/kg in guinea pig after oral administration. The conditions noted are these: in vivo.
Series [5] can be described thus: Oral bioavailability of compound at 5 mg/kg in monkey. In kind it is ADME, organism-based. Particulars: cercopithecidae, in vivo. The essentials: as §1
Series [6] in a line: Bioavailability of compound at 3 mg/kg in guinea pig […]. The conditions noted are these: in vivo, iv. In kind it is ADME, organism-based, Cavia porcellus. The essentials: as §1
The nature of series [7]: Bioavailability of compound at 3 mg/kg in monkey […]. In kind it is ADME, organism-based. Particulars: cercopithecidae, in vivo, iv. In short, it runs like this: as §1
A short description of series [8]: Maximum concentration of compound found in plasma at 5 mg/kg after oral administration. In kind it is ADME, organism-based. Details: dose 5 mg/kg, route oral. The conditions noted are these: cercopithecidae. The essentials:
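Male cynomolgus monkeys, three animals, single 5 mg/kg oral dose with plasma concentration followed over time. Values are mean ± SEM (n = 3), Cmax in μg/mL.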

In general, IC50 refers to the concentration that inhibits the measured activity by half. Molecule `Cc1nccn1-c1ccc(COc2cc(F)cc(C3(O)CCOCC3)c2)cc1` showed an IC50 in [1] greater than 1000 nM.
Still for that read-out and setting: then `Cc1nccn1-c1ccc(COc2cc(F)cc(C3(S(C)(=O)=O)CCOCC3)c2)cc1`, with greater than 1000 nM.
The same measure, in the same setting: then `Cc1nccn1-c1ccc(COc2cc(F)cc(C3([S+](C)[O-])CCOCC3)c2)cc1` (stereo unspecified), with greater than 1000 nM.
In general, ED50 refers to the dose at which the effect has come halfway, by size or by number of responders. `CCOC(=O)C1(c2cc(F)cc(OCc3ccc(-n4ccnc4C)cc3)c2)CCOCC1`: the ED50 in the series with Mus musculus stood at 16 mg/kg. This molecule came in with an IC50 in series [1] of 200 nM.
Molecule `COC1(c2cc(F)cc(OCc3ccc(-n4ccnc4C)cc3)c2)CCOCC1` displayed an ED50 in the series with Mus musculus of 2 mg/kg. Moreover, in series [1], 60 nM corresponded to half-maximal inhibition (IC50).
As a reminder, the Cmax is the peak of the concentration-time curve. As for `Cc1nccn1-c1ccc(COc2cc(F)cc(C3(C(N)=O)CCOCC3)c2)cc1`, the bioavailability in series [2] was determined as 102%; in series [3] it was 102%; in series [4], 108%; in series [5], 88%; in series [6], 108%; in [7], 88%. The molecule also displayed an IC50 in series [1] of 340 nM. The same molecule yielded a Cmax in series [8] of 1570 ng/mL.
As for `Cc1nccn1-c1ccc(COc2cc(F)cc(C3(C(=O)N(C)C)CCOCC3)c2)cc1`, the ED50 in the series with Mus musculus was greater than 20 mg/kg. Besides, 810 nM corresponded to half-maximal inhibition in series [1] (IC50).
The corresponding values for `CSC1(c2cc(F)cc(OCc3ccc(-n4ccnc4C)cc3)c2)CCOCC1` are 5 mg/kg and 72 nM.
In turn, `CC(=O)C1(c2cc(F)cc(OCc3ccc(-n4ccnc4C)cc3)c2)CCOCC1` registered an ED50 in the series with Mus musculus of 12 mg/kg. Also, the IC50 in [1] is 130 nM.
On the same counts, the results for `CNC(=O)C1(c2cc(F)cc(OCc3ccc(-n4ccnc4C)cc3)c2)CCOCC1` are 13 mg/kg and 280 nM.
In turn, `Cc1nccn1-c1ccc(COc2cc(F)cc(C3(C(=O)O)CCOCC3)c2)cc1` registered an IC50 in series [1] greater than 1000 nM.
In the series on Mus musculus, `CCOC1(c2cc(F)cc(OCc3ccc(-n4ccnc4C)cc3)c2)CCOCC1` displayed an ED50 of 5 mg/kg. In addition, in [1], the IC50 worked out at 80 nM.
